Measurements as given in ChEMBL document CHEMBL2311458, “A facile synthesis, antibacterial activity of pulvinone and its derivatives” (2013).
In brackets after ≈: the same amount, converted by molar mass. Activity calls are given as the source filed them. The calls are words filed in the database; no cut-off is given here.

What was measured:
Type in all cases: functional
Acinetobacter baumannii [1] = assay: Antibacterial activity against Acinetobacter baumannii assessed as growth inhibition measured after 24 hrs by broth microdilution method
Method in brief: (§1)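 Broth microdilution per NCCLS. Bacteria were grown in Luria broth to exponential phase. Compounds were dissolved in DMSO (stock 5120 μg/ml), diluted in test medium and tested at two-fold dilutions from 1 to 128 μg/ml. MIC50 is the lowest concentration reducing OD to half that of the untreated control.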

Staphylococcus aureus [2] = assay: Antibacterial activity against Staphylococcus aureus assessed as growth inhibition measured after 24 hrs by broth microdilution method; method in brief: as §1
Pseudomonas aeruginosa [3] = assay: Antibacterial activity against Pseudomonas aeruginosa assessed as growth inhibition measured after 24 hrs by broth microdilution method; method in brief: as §1
Escherichia coli [4] = assay: Antibacterial activity against Escherichia coli assessed as growth inhibition measured after 24 hrs by broth microdilution method; method in brief: as §1
[5] = system: Stenotrophomonas maltophilia; assay: Antibacterial activity against Stenotrophomonas maltophilia assessed as growth inhibition measured after 24 hrs by broth microdilution method; method in brief: as §1
Staphylococcus aureus [6] = assay: Antibacterial activity against Staphylococcus aureus assessed as growth inhibition measured at 50 ug/ml after 24 hrs by broth microdilution method
Acinetobacter baumannii [7] = assay: Antibacterial activity against Acinetobacter baumannii assessed as growth inhibition measured at 50 ug/ml after 24 hrs by broth microdilution method
Pseudomonas aeruginosa [8] = assay: Antibacterial activity against Pseudomonas aeruginosa assessed as growth inhibition measured at 50 ug/ml after 24 hrs by broth microdilution method
Escherichia coli [9] = assay: Antibacterial activity against Escherichia coli assessed as growth inhibition measured at 50 ug/ml after 24 hrs by broth microdilution method
[10] = system: Stenotrophomonas maltophilia; assay: Antibacterial activity against Stenotrophomonas maltophilia assessed as growth inhibition measured at 50 ug/ml after 24 hrs by broth microdilution method

| Structure (SMILES) | MIC50 (Acinetobacter baumannii [1]) | MIC50 (Staphylococcus aureus [2]) | MIC50 (Pseudomonas aeruginosa [3]) | MIC50 (Escherichia coli [4]) | MIC50 [5] | inhibition (Staphylococcus aureus [6]) | inhibition at 50 µg/mL (Acinetobacter baumannii [7]) | inhibition at 50 µg/mL (Pseudomonas aeruginosa [8]) | inhibition at 50 µg/mL (Escherichia coli [9]) | inhibition at 50 µg/mL [10] | inhibition at 50 µg/mL (Staphylococcus aureus [6]) |
| --- | --- | --- | --- | --- | --- | --- | --- | --- | --- | --- | --- |
| COC1=C(c2ccccc2)C(=O)O/C1=C\c1ccc(N2CCOCC2)c(F)c1 |  |  |  | > 50 µg/mL |  | inactive | 10% | 17.6% | 45.4% |  |  |
| COC1=C(c2ccc(Cl)cc2)C(=O)O/C1=C\c1ccc(N2CCOCC2)c(F)c1 |  |  |  | 7.4 µg/mL (≈ 17.8 µM) |  | inactive |  | 45.3% | 70.7% |  |  |
| COC1=C(c2cccc(F)c2)C(=O)OC1C(O)c1ccc(N2CCOCC2)c(F)c1 (centres undefined) |  |  |  | 4.09 µg/mL (≈ 9.8 µM) |  | inactive | 30.9% | 38.2% | 72% | 41.5% |  |
| COC1=C(c2ccc(Cl)cc2)C(=O)OC1C(O)c1ccc(N2CCOCC2)c(F)c1 (centres undefined) |  |  |  | 30.3 µg/mL (≈ 69.7 µM) |  | inactive | 22.1% | 31.7% | 61.8% |  |  |
| COC1=C(c2ccccc2)C(=O)OC1C(O)c1ccccc1 (centres undefined) |  |  |  | 5.86 µg/mL (≈ 19.8 µM) |  | inactive | 25.9% | 53.2% | 61.7% | 18% |  |
| O=C1O/C(=C\c2ccc(N3CCOCC3)c(F)c2)C(O)=C1c1ccc(F)cc1 |  |  |  | 15.6 µg/mL (≈ 40.5 µM) |  | inactive | 15.6% | 23.2% | 56.8% | 27.8% |  |
| COC1=C(c2ccccc2)C(=O)O/C1=C\c1ccccc1 |  |  |  | 3.91 µg/mL (≈ 14 µM) |  | inactive | 18.2% | 45.4% | 60.2% | 19.7% |  |
| COC1=C(c2ccccc2)C(=O)OC1C(O)c1ccc(N2CCOCC2)c(F)c1 (centres undefined) |  |  |  | 36.5 µg/mL (≈ 91.3 µM) |  | inactive | 29.2% | 34.8% | 52.4% | 17.1% |  |
| COC1=C(c2ccc(F)cc2)C(=O)OC1C(O)c1ccc(N2CCOCC2)c(F)c1 (centres undefined) |  |  |  | > 50 µg/mL |  | inactive | 22.8% | 35.2% | 42% | 31.9% |  |
| COC1=C(c2ccc(F)cc2)C(=O)O/C1=C\c1ccc(N2CCOCC2)c(F)c1 |  |  |  | > 50 µg/mL | 20.6 µg/mL (≈ 51.7 µM) | inactive | 20.1% | 23.4% | 37.6% | 59.4% |  |

The next compounds have a lower MIC50 (Escherichia coli [4]) than those just listed; values first:

| MIC50 (Acinetobacter baumannii [1]) | MIC50 (Staphylococcus aureus [2]) | MIC50 (Pseudomonas aeruginosa [3]) | MIC50 (Escherichia coli [4]) | MIC50 [5] | Structure (SMILES) | inhibition (Staphylococcus aureus [6]) | inhibition at 50 µg/mL (Acinetobacter baumannii [7]) | inhibition at 50 µg/mL (Pseudomonas aeruginosa [8]) | inhibition at 50 µg/mL (Escherichia coli [9]) | inhibition at 50 µg/mL [10] | inhibition at 50 µg/mL (Staphylococcus aureus [6]) |
| --- | --- | --- | --- | --- | --- | --- | --- | --- | --- | --- | --- |
| < 0.25 µg/mL | < 0.25 µg/mL | < 0.25 µg/mL | < 0.25 µg/mL | < 0.25 µg/mL | C[C@H]1COc2c(N3CCN(C)CC3)c(F)cc3c(=O)c(C(=O)O)cn1c23.C[C@H]1COc2c(N3CCN(C)CC3)c(F)cc3c(=O)c(C(=O)O)cn1c23.O [LEVOFLOXACIN] |  |  |  |  |  |  |
|  |  |  | 1.01 µg/mL (≈ 2.11 µM) | 11.8 µg/mL (≈ 24.8 µM) | COC1=C(c2ccc(Br)cc2)C(=O)OC1C(O)c1ccc(N2CCOCC2)c(F)c1 (centres undefined) | inactive | 32.9% | 35.6% | 45.5% |  |  |
|  |  |  | 3.67 µg/mL (≈ 8.88 µM) |  | COC1=C(c2ccc(C)cc2)C(=O)OC1C(O)c1ccc(N2CCOCC2)c(F)c1 (centres undefined) | inactive | 4.9% | 31.8% | 58.3% | 1.1% |  |
| > 50 µg/mL |  | > 50 µg/mL | 1.38 µg/mL (≈ 5.22 µM) | 12.8 µg/mL (≈ 48.4 µM) | O=C1O/C(=C\c2ccccc2)C(O)=C1c1ccccc1 [PULVINONE] |  |  |  |  |  | 59.2% |
